Tests used:
Type in all cases: functional
[1] = test system: KM12; test: Anticancer activity against human KM12 cells assessed as cell growth inhibition incubated for 48 hrs by SRB method
How it was run: (§1)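 NCI-60 panel (DTP). Cells in RPMI 1640 with 5% FBS, 2 mM L-glutamine, seeded at 5,000–40,000 per well by doubling time and preincubated 24 h at 37 °C, 5% CO2. Time-zero plates TCA-fixed. DMSO stocks diluted in medium with gentamicin, tested at 100 μM, 10 μM, 1 μM, 0.1 μM and 10 nM for 48 h. Cells fixed with cold TCA, stained with SRB, absorbance read at 515 nm.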

[2] = test system: DU-145; test: Anticancer activity against human DU-145 cells assessed as cell growth inhibition incubated for 48 hrs by SRB method; how it was run: as §1
[3] = test system: NCI-H226; test: Anticancer activity against human NCI-H226 cells assessed as cell growth inhibition incubated for 48 hrs by SRB method; how it was run: as §1
[4] = test system: IGROV-1; test: Anticancer activity against human IGROV-1 cells assessed as cell growth inhibition incubated for 48 hrs by SRB method; how it was run: as §1
[5] = test system: OVCAR-5; test: Anticancer activity against human OVCAR-5 cells assessed as cell growth inhibition incubated for 48 hrs by SRB method
[6] = test system: SF-539; test: Anticancer activity against human SF-539 cells assessed as cell growth inhibition incubated for 48 hrs by SRB method
[7] = test system: NCI-H522; test: Anticancer activity against human NCI-H522 cells assessed as cell growth inhibition incubated for 48 hrs by SRB method
[8] = test system: HL-60(TB); test: Anticancer activity against human HL-60(TB) cells assessed as cell growth inhibition incubated for 48 hrs by SRB method
[9] = test system: T47D; test: Anticancer activity against human T47D cells assessed as cell growth inhibition incubated for 48 hrs by SRB method; how it was run: as §1
[10] = test system: ACHN; test: Anticancer activity against human ACHN cells assessed as cell growth inhibition incubated for 48 hrs by SRB method; how it was run: as §1
[11] = test system: HOP-92; test: Anticancer activity against human HOP-92 cells assessed as cell growth inhibition incubated for 48 hrs by SRB method
[12] = test system: K562; test: Anticancer activity against human K562 cells assessed as cell growth inhibition incubated for 48 hrs by SRB method
[13] = test system: SW-620; test: Anticancer activity against human SW-620 cells assessed as cell growth inhibition incubated for 48 hrs by SRB method
[14] = test system: SNB-19; test: Anticancer activity against human SNB-19 cells assessed as cell growth inhibition incubated for 48 hrs by SRB method; how it was run: as §1
[15] = test system: LOX IMVI; test: Anticancer activity against human LOX IMVI cells assessed as cell growth inhibition incubated for 48 hrs by SRB method
[16] = Anticancer activity against human HS 578T cells assessed as cell growth inhibition incubated for 48 hrs by SRB method
[17] = test system: SK-MEL-28; test: Anticancer activity against human SK-MEL-28 cells assessed as cell growth inhibition incubated for 48 hrs by SRB method; how it was run: as §1
[18] = test system: SR; test: Anticancer activity against human SR cells assessed as cell growth inhibition incubated for 48 hrs by SRB method; how it was run: as §1
[19] = test system: OVCAR-4; test: Anticancer activity against human OVCAR-4 cells assessed as cell growth inhibition incubated for 48 hrs by SRB method
[20] = test system: SF-268; test: Anticancer activity against human SF-268 cells assessed as cell growth inhibition incubated for 48 hrs by SRB method; how it was run: as §1
[21] = test system: RPMI-8226; test: Anticancer activity against human RPMI-8226 cells assessed as cell growth inhibition incubated for 48 hrs by SRB method
[22] = test system: MOLT-4; test: Anticancer activity against human MOLT-4 assessed as cell growth inhibition incubated for 48 hrs by SRB method
[23] = test system: UO-31; test: Anticancer activity against human UO-31 cells assessed as cell growth inhibition incubated for 48 hrs by SRB method
How it was run: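 NCI-60 panel, SRB assay. Time-zero plates were TCA-fixed. Compounds came from DMSO stocks and were tested at 100 μM, 10 μM, 1 μM, 0.1 μM and 10 nM for 48 h. Cells were fixed with cold TCA and stained with 0.4% SRB, and the dye was solubilized in 10 mM Tris base with A515 read.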

[24] = test system: SF-295; test: Anticancer activity against human SF-295 cells assessed as cell growth inhibition incubated for 48 hrs by SRB method; how it was run: as §1
[25] = test system: HCT-15; test: Anticancer activity against human HCT-15 cells assessed as cell growth inhibition incubated for 48 hrs by SRB method; how it was run: as §1
[26] = test system: CCRF-CEM; test: Anticancer activity against human CCRF-CEM cells assessed as cell growth inhibition incubated for 48 hrs by sulforhodamine B assay
[27] = test system: HCT-116; test: Anticancer activity against human HCT-116 cells assessed as cell growth inhibition incubated for 48 hrs by SRB method; how it was run: as §1
[28] = test system: SNB-75; test: Anticancer activity against human SNB-75 cells assessed as cell growth inhibition incubated for 48 hrs by SRB method
[29] = test system: U-251; test: Anticancer activity against human U-251 cells assessed as cell growth inhibition incubated for 48 hrs by SRB method
How it was run: (§2)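 NCI-60 panel, SRB assay. Cells grown in RPMI 1640 with 5% FBS and 2 mM L-glutamine, seeded at 5,000–40,000 cells/well depending on doubling time, and preincubated 24 h at 37 °C with 5% CO2. Time-zero plates were TCA-fixed. Compounds came from DMSO stocks and were tested at 100 μM, 10 μM, 1 μM, 0.1 μM and 10 nM for 48 h. Cells were fixed with cold TCA and stained with 0.4% SRB, and the dye was solubilized in 10 mM Tris base with A515 read.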

[30] = test system: HCC 2998; test: Anticancer activity against human HCC 2998 cells assessed as cell growth inhibition incubated for 48 hrs by SRB method; how it was run: as §1
[31] = test system: Malme-3M; test: Anticancer activity against human MALME-3M cells assessed as cell growth inhibition incubated for 48 hrs by SRB method
[32] = test system: HT-29; test: Anticancer activity against human HT29 cells assessed as cell growth inhibition incubated for 48 hrs by SRB method; how it was run: as §1
[33] = test system: UACC-257; test: Anticancer activity against human UACC-257 assessed as cell growth inhibition incubated for 48 hrs by SRB method; how it was run: as §2
[34] = test system: COLO 205; test: Anticancer activity against human COLO 205 cells assessed as cell growth inhibition incubated for 48 hrs by SRB method
[35] = test system: RXF 393; test: Anticancer activity against human RXF 393 cells assessed as cell growth inhibition incubated for 48 hrs by SRB method; how it was run: as §1
[36] = test system: A498; test: Anticancer activity against human A498 cells assessed as cell growth inhibition incubated for 48 hrs by SRB method; how it was run: as §1
[37] = test system: BT-549; test: Anticancer activity against human BT-549 cells assessed as cell growth inhibition incubated for 48 hrs by SRB method; how it was run: as §1
[38] = test system: 786-0; test: Anticancer activity against human 786-0 cells assessed as cell growth inhibition incubated for 48 hrs by SRB method; how it was run: as §1
[39] = test system: A549; test: Anticancer activity against human A549 cells assessed as cell growth inhibition incubated for 48 hrs by SRB method; how it was run: as §1
[40] = test system: PC-3; test: Anticancer activity against human PC-3 cells assessed as cell growth inhibition incubated for 48 hrs by SRB method; how it was run: as §1
[41] = test system: MDA-MB-468; test: Anticancer activity against human MDA-MB-468 cells assessed as cell growth inhibition incubated for 48 hrs by SRB method; how it was run: as §1

Work on `C=C1C(=O)O[C@H]2[C@H]1CC/C(COC(=O)NCc1cc(OC)cc(OC)c1)=C\CC[C@@]1(C)O[C@@H]21` yielded a GI50 [1] of 2.8 µM, a GI50 [2] of 1.51 µM and a GI50 [3] of 2.02 µM. For the same compound, the GI50 [4] was 1.54 µM, the GI50 [5] was 1.01 µM and the GI50 [6] was 1.54 µM. For the same compound, the GI50 [7] was 0.34 µM, the GI50 [8] was 1.69 µM and the GI50 [9] was 4.12 µM. It also gave a GI50 [10] of 1.7 µM, a GI50 [11] of 1.42 µM and a GI50 [12] of 1.57 µM. It also gave a GI50 [13] of 1.12 µM, a GI50 [14] of 5.32 µM and a GI50 [15] of 0.54 µM. It also gave a GI50 [16] of 0.58 µM, a GI50 [17] of 1.66 µM and a GI50 [18] of 0.32 µM. It also gave a GI50 [19] of 2.12 µM, a GI50 [20] of 2.46 µM and a GI50 [21] of 1.8 µM. It also gave a GI50 [22] of 2 µM, a GI50 [23] of 0.68 µM and a GI50 [24] of 7.78 µM. It also gave a GI50 [25] of 0.77 µM, a GI50 [26] of 0.47 µM and a GI50 [27] of 0.77 µM. For the same compound, the GI50 [28] was 1.99 µM, the GI50 [29] was 3.16 µM and the GI50 [30] was 1.94 µM. The GI50 [31] was 1.86 µM, the GI50 [32] was 1.2 µM and the GI50 [33] was 0.27 µM. For the same compound, the GI50 [34] was 1.35 µM, the GI50 [35] was 1.29 µM and the GI50 [36] was 2.98 µM. The GI50 [37] was 1.61 µM, the GI50 [38] was 1.6 µM and the GI50 [39] was 2.58 µM. It also gave a GI50 [40] of 1.66 µM and a GI50 [41] of 0.58 µM.
`C=C1C(=O)O[C@H]2[C@H]1CC/C(COC(=O)NCc1ccccc1OC)=C\CC[C@@]1(C)O[C@@H]21` showed a GI50 [1] of 3.53 µM, a GI50 [2] of 1.68 µM and a GI50 [3] of 2.11 µM. It also gave a GI50 [4] of 1.48 µM, a GI50 [5] of 0.87 µM and a GI50 [6] of 1.53 µM. It also gave a GI50 [7] of 0.35 µM, a GI50 [8] of 1.61 µM and a GI50 [9] of 3.4 µM. The GI50 [10] was 1.16 µM, the GI50 [11] was 1.49 µM and the GI50 [12] was 0.82 µM. For the same compound, the GI50 [13] was 0.76 µM, the GI50 [14] was 1.57 µM and the GI50 [15] was 1.43 µM. The GI50 [16] was 0.49 µM, the GI50 [17] was 1.71 µM and the GI50 [18] was 0.67 µM. The GI50 [19] was 1.57 µM, the GI50 [20] was 2.2 µM and the GI50 [21] was 1.77 µM. It also gave a GI50 [22] of 2.53 µM, a GI50 [23] of 1.04 µM and a GI50 [24] of 5.02 µM. For the same compound, the GI50 [25] was 1.04 µM, the GI50 [26] was 0.48 µM and the GI50 [27] was 0.54 µM. For the same compound, the GI50 [28] was 2.44 µM, the GI50 [29] was 2.2 µM and the GI50 [30] was 1.82 µM. It also gave a GI50 [31] of 1.89 µM, a GI50 [32] of 1.22 µM and a GI50 [33] of 1.35 µM. It also gave a GI50 [34] of 1.75 µM, a GI50 [35] of 1.27 µM and a GI50 [36] of 2.26 µM. For the same compound, the GI50 [37] was 1.47 µM, the GI50 [38] was 2.45 µM and the GI50 [39] was 3.07 µM. The GI50 [40] was 1.79 µM and the GI50 [41] was 0.66 µM.
`C=C1C(=O)O[C@H]2[C@H]1CC/C(COC(=O)NCc1ccc(OC)cc1)=C\CC[C@@]1(C)O[C@@H]21` gave a GI50 [1] of 2.35 µM, a GI50 [2] of 0.16 µM and a GI50 [3] of 0.48 µM. The GI50 [4] was 0.32 µM, the GI50 [5] was 0.28 µM and the GI50 [6] was 0.32 µM. For the same compound, the GI50 [7] was 0.17 µM, the GI50 [8] was 0.26 µM and the GI50 [9] was 0.79 µM. The GI50 [10] was 0.18 µM, the GI50 [11] was 0.24 µM and the GI50 [12] was 0.37 µM. For the same compound, the GI50 [13] was 0.22 µM, the GI50 [14] was 0.7 µM and the GI50 [15] was 0.27 µM. For the same compound, the GI50 [16] was 0.27 µM, the GI50 [17] was 1.18 µM and the GI50 [18] was 0.3 µM. The GI50 [19] was 0.29 µM, the GI50 [20] was 0.75 µM and the GI50 [21] was 0.26 µM. It also gave a GI50 [22] of 0.28 µM, a GI50 [23] of 0.19 µM and a GI50 [24] of 10.8 µM. For the same compound, the GI50 [25] was 0.24 µM, the GI50 [26] was 0.26 µM and the GI50 [27] was 0.19 µM. The GI50 [28] was 0.74 µM, the GI50 [29] was 0.96 µM and the GI50 [30] was 0.51 µM. It also gave a GI50 [31] of 0.2 µM, a GI50 [32] of 0.26 µM and a GI50 [33] of 1.52 µM. The GI50 [34] was 0.24 µM, the GI50 [35] was 0.27 µM and the GI50 [36] was 1.79 µM. It also gave a GI50 [37] of 0.62 µM, a GI50 [38] of 0.49 µM and a GI50 [39] of 2.43 µM. It also gave a GI50 [40] of 0.35 µM and a GI50 [41] of 0.24 µM.
